In ChEMBL document CHEMBL1275461, “Early bactericidal activity and pharmacokinetics of the diarylquinoline TMC207 in treatment of pulmonary tuberculosis” (Antimicrob Agents Chemother, 2008):
Converted amounts (≈) assume the structure as drawn.

Experiments:
[1] = tested on: Mycobacterium tuberculosis; test: Bactericidal activity against Mycobacterium tuberculosis in pulmonary tuberculosis patient assessed as reduction in sputum bacterial count at 400 mg/kg, po once daily measured after 2 days; type: functional
Method in brief: (§1)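 Hospitalized treatment-naïve smear-positive patients took oral doses once daily, observed, after breakfast. Sputum was pooled over 16 h overnight at baseline, after each of the 7 dosing days, and on the night after the first standard-therapy dose. Sputum was stirred, digested with dithiothreitol for 20 min at room temperature, and diluted 10-fold. Dilutions were plated in quadruplicate on selective 7H11 agar and counted after 3-4 weeks at 37°C at 20-200 colonies. The read-out was change in log10 CFU/ml from baseline, with a count of 0 set to log 0.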

[2] = tested on: Mycobacterium tuberculosis; test: Bactericidal activity against Mycobacterium tuberculosis in pulmonary tuberculosis patient assessed as reduction in sputum bacterial count at 400 mg/kg, po once daily measured after 3 days; type: functional; method in brief: as §1
[3] = Tmax in pulmonary tuberculosis patient at 25 mg/kg, po once daily for 7 days by liquid chromatography-MS/MS analysis; type: ADME, organism-based; set-up: dose 25 mg/kg, route oral; settings: human, in vivo
Method in brief: (§2)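 Treatment-naïve smear-positive pulmonary TB patients, hospitalized; 7-day oral once-daily monotherapy, directly observed, within 30 min after breakfast. Heparinized plasma taken predose and 1, 2, 3, 4, 5, 6, 8, 12 and 24 h postdose on day 7, plus predose on days 5 and 6. Parent drug and N-monodesmethyl metabolite measured by validated LC-MS/MS. Noncompartmental parameters; AUC0-24 by linear trapezoidal rule.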

[4] = tested on: Mycobacterium tuberculosis; test: Bactericidal activity against Mycobacterium tuberculosis in pulmonary tuberculosis patient assessed as reduction in sputum bacterial count at 100 […], po once daily measured after 3 days; type: functional; method in brief: as §1
[5] = tested on: Mycobacterium tuberculosis; test: Antimicrobial activity against drug-sensitive Mycobacterium tuberculosis; type: functional
Homo sapiens [6] = test: Toxicity in pulmonary tuberculosis patient assessed as hemoptysis at 100 […], po once daily; type: organism-based; set-up: dose 100 mg/kg, route oral; settings: in vivo
[7] = tested on: Mycobacterium tuberculosis; test: Bactericidal activity against Mycobacterium tuberculosis in pulmonary tuberculosis patient assessed as reduction in sputum bacterial count at 100 […], po once daily measured after 5 days; type: functional; method in brief: as §1
[8] = tested on: Mycobacterium tuberculosis; test: Bactericidal activity against Mycobacterium tuberculosis in pulmonary tuberculosis patient assessed as reduction in sputum bacterial count at 100 […], po once daily measured after 4 days; type: functional; method in brief: as §1
[9] = tested on: Mycobacterium tuberculosis; test: Bactericidal activity against Mycobacterium tuberculosis in pulmonary tuberculosis patient assessed as reduction in sputum bacterial count at 400 mg/kg, po once daily measured after 6 days; type: functional; method in brief: as §1
[10] = tested on: Mycobacterium tuberculosis; test: Bactericidal activity against Mycobacterium tuberculosis in pulmonary tuberculosis patient assessed as reduction in sputum bacterial count at 100 […], po once daily measured after 1 day; type: functional; method in brief: as §1
Homo sapiens [11] = test: Toxicity in pulmonary tuberculosis patient assessed as somnolence at 400 mg/kg, po once daily for 7 days; type: organism-based; set-up: dose 400 mg/kg, route oral; settings: in vivo, 168 h
[12] = tested on: Mycobacterium tuberculosis; test: Bactericidal activity against Mycobacterium tuberculosis in pulmonary tuberculosis patient assessed as reduction in sputum bacterial count at 400 […], po once daily measured after 1 day; type: functional; method in brief: as §1
Homo sapiens [13] = test: Steady-state plasma concentration in pulmonary tuberculosis patient at 400 mg/kg, po once daily for 7 days by liquid chromatography-MS/MS analysis; type: ADME, organism-based; set-up: dose 400 mg/kg, route oral; settings: in vivo, 168 h; method in brief: as §2
[14] = tested on: Mycobacterium tuberculosis; test: Bactericidal activity against Mycobacterium tuberculosis in pulmonary tuberculosis patient assessed as reduction in sputum bacterial count at 400 mg/kg, po once daily measured after 4 days; type: functional; method in brief: as §1
[15] = tested on: Mycobacterium tuberculosis; test: Bactericidal activity against Mycobacterium tuberculosis in pulmonary tuberculosis patient assessed as reduction in sputum bacterial count at 400 mg/kg, po once daily measured after 5 days; type: functional; method in brief: as §1
[16] = Drug uptake in pulmonary tuberculosis patient at 25 mg/kg, po once daily for 7 days by liquid chromatography-MS/MS analysis; type: ADME, organism-based; set-up: dose 25 mg/kg, route oral; settings: human, in vivo, read-out: Drug uptake; method in brief: as §2
[17] = tested on: Mycobacterium tuberculosis; test: Bactericidal activity against Mycobacterium tuberculosis in pulmonary tuberculosis patient assessed as reduction in sputum bacterial count at 100 […], po once daily measured after 7 days; type: functional; method in brief: as §1
[18] = tested on: Mycobacterium tuberculosis; test: Bactericidal activity against Mycobacterium tuberculosis in pulmonary tuberculosis patient assessed as reduction in sputum bacterial count at 100 […], po once daily measured after 6 days; type: functional; method in brief: as §1
[19] = Tmax in pulmonary tuberculosis patient at 400 mg/kg, po once daily for 7 days by liquid chromatography-MS/MS analysis; type: ADME, organism-based; set-up: dose 400 mg/kg, route oral; settings: human, in vivo; method in brief: as §2
[20] = tested on: Mycobacterium tuberculosis; test: Bactericidal activity against Mycobacterium tuberculosis in pulmonary tuberculosis patient assessed as reduction in sputum bacterial count at 25 […], po once daily measured after 1 day; type: functional; method in brief: as §1
[21] = tested on: Mycobacterium tuberculosis; test: Bactericidal activity against Mycobacterium tuberculosis in pulmonary tuberculosis patient assessed as reduction in sputum bacterial count at 25 mg/kg, po once daily measured after 6 days; type: functional; method in brief: as §1
[22] = tested on: Mycobacterium tuberculosis; test: Bactericidal activity against Mycobacterium tuberculosis in pulmonary tuberculosis patient assessed as reduction in sputum bacterial count at 25 […], po once daily measured after 3 days; type: functional; method in brief: as §1
[23] = AUC (0 to 24 hrs) in pulmonary tuberculosis patient at 25 mg/kg, po once daily for 7 days by liquid chromatography-MS/MS analysis; type: ADME, organism-based; set-up: time < 24 hr, dose 25 mg/kg, route oral; settings: human, plasma
Method in brief: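 Treatment-naïve, sputum smear-positive patients, hospitalized, took the drug orally once daily under direct observation within 30 min after breakfast. On day 7, heparinized plasma was drawn predose and at 1, 2, 3, 4, 5, 6, 8, 12 and 24 h for parent drug and M2 metabolite. Levels were measured by validated LC-MS/MS, and AUC0-24 was calculated noncompartmentally by the linear trapezoidal rule.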

With COc1nc2ccc(Br)cc2cc1[C@@H](c1ccccc1)[C@@](O)(CCN(C)C)c1cccc2ccccc12 [BEDAQUILINE] the log10CFU/ml [1] was 0.04, the log10CFU/ml [2] was -0.31 and the Tmax [3] was 3.93 h. The log10CFU/ml [4] was -0.37, the MIC [5] was 0.03 µg/mL (≈ 0.054 µM) and the Activity (Homo sapiens [6]) was 6.3%. For the same compound, the log10CFU/ml [7] was -0.13, the log10CFU/ml [8] was -0.24 and the log10CFU/ml [9] was -0.46. The log10CFU/ml [10] was -0.11, the Activity (Homo sapiens [11]) was 7% and the log10CFU/ml [12] was -0.07. The Css (Homo sapiens [13]) was 2696 ng/mL, the log10CFU/ml [14] was -0.22 and the log10CFU/ml [15] was -0.45. The concentration at 168 h [16] was 104 ng/mL, the log10CFU/ml [17] was -0.26 and the log10CFU/ml [18] was -0.09. It also gave a Tmax [19] of 4 h, a log10CFU/ml [20] of -0.06 and a log10CFU/ml [21] of -0.06. It also gave a log10CFU/ml [22] of -0.04 and an AUC at 24 h [23] of 3970 ng·h/mL.
